Results from ChEMBL document CHEMBL3244179, “Potential inhibitors of S-adenosylmethionine-dependent methyltransferases. 7. Role of the ribosyl moiety in enzymatic binding of S-adenosyl-L-homocysteine and S-adenosyl-L-methionine” (J Med Chem, 1978).

Tests used:
[1] = Retardation factor, Rf of the compound on silica gel GF containing EtOH-HOAc-H2O (20:2:2)/0.1 M phosphate buffer at 7.4 by chromatography; format: physicochemical; settings: pH 7.4
Outline: (§1)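 TLC plates carried a 250 μm silica gel GF layer. Spots were located visually under UV light, and with ninhydrin for amine-containing compounds.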

[2] = molecular target: T1, Acetylserotonin O-methyltransferase (Bos taurus) (UniProt P10950); experiment: Inhibition of bovine pineal gland HIOMT at 0.2 mM by radiochemical technique
T1 sequence (whole entry): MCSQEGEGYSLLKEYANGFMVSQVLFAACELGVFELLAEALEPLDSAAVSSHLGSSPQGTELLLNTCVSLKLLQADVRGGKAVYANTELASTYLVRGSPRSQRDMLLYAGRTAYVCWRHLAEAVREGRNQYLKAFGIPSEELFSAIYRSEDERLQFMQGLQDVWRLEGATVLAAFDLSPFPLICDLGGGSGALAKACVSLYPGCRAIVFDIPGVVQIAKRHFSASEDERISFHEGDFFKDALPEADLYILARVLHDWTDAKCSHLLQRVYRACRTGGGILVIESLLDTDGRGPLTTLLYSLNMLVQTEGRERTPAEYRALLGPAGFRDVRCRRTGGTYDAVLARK
Outline: (§2)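 Bovine pineal gland HIOMT, purified by a published method, was tested with inhibitor at 0.2 or 2.0 mM, SAM-14CH3 (0.05 μCi, 1.0 mM final) and N-acetylserotonin (1.0 mM final) in buffer. Incubation was at 37 °C. Product formation was read radiochemically after extraction of the labeled product.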

[3] = molecular target: T2, Catechol O-methyltransferase (Rattus norvegicus) (UniProt P22734); experiment: Inhibition of Sprague-Dawley rat liver COMT at 0.2 mM by radiochemical technique
T2 sequence (whole entry): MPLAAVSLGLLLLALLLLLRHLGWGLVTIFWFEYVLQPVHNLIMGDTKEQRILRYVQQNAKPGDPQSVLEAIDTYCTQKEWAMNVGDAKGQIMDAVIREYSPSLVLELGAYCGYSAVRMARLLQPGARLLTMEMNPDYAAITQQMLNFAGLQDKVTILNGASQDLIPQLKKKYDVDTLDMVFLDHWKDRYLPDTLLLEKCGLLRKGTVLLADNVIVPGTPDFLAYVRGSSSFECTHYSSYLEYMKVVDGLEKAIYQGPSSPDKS
Outline: (§3)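 Rat liver COMT, purified by a published method, was tested with inhibitor at 0.2 or 2.0 mM, SAM-14CH3 (0.05 μCi, 1.0 mM final) and 3,4-dihydroxybenzoate (2.0 mM final) in buffer. Incubation was at 37 °C. Activity was measured radiochemically by extracting the radiolabeled methylated product.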

[4] = molecular target: Histamine N-methyltransferase (Cavia porcellus) (UniProt Q9EST2); experiment: Inhibition of guinea pig HMT at 2 mM by radiochemical technique
Chain of Histamine N-methyltransferase (Cavia porcellus) (Q9EST2 whole entry): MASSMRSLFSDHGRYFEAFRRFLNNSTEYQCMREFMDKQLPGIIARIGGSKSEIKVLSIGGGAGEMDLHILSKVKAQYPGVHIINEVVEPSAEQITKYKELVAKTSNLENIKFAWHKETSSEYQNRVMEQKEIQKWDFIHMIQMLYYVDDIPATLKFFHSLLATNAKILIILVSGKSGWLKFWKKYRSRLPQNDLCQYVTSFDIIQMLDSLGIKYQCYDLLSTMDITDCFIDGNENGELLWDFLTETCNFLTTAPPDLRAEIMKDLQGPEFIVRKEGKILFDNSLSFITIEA
Outline: (§4)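 HMT from guinea pig brain, purified by a published method, was tested with inhibitor at 0.2 or 2.0 mM, SAM-14CH3 (0.05 μCi, 1.0 mM final) and histamine (1.0 mM final) in buffer. Incubation was at 37 °C. Activity was measured radiochemically by extracting the radiolabeled product.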

[5] = molecular target: Histamine N-methyltransferase (Cavia porcellus) (UniProt Q9EST2); experiment: Inhibition of guinea pig HMT at 0.2 mM by radiochemical technique; outline: as §4
[6] = Retardation factor, Rf of the compound on silica gel GF containing 5% Na2HPO4 by chromatography; format: physicochemical; outline: as §1
[7] = molecular target: T3, Phenylethanolamine N-methyltransferase (Bos taurus) (UniProt P10938); experiment: Inhibition of bovine adrenal medulla PNMT at 0.2 mM by radiochemical technique
T3 sequence (whole entry): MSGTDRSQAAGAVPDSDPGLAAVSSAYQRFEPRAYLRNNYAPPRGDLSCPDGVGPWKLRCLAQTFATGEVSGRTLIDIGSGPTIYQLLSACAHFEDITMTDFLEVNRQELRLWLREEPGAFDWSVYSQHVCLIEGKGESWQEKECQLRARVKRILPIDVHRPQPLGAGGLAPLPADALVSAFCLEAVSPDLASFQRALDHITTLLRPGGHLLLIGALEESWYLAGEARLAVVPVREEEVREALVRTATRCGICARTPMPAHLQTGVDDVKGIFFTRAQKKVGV
Outline: (§5)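 Bovine adrenal medulla PNMT, purified by a published method, was tested with inhibitor at 0.2 or 2.0 mM, SAM-14CH3 (0.05 μCi, 1.0 mM final) and DL-β-phenylethanolamine (1.0 mM final) in buffer. Incubation was at 37 °C. Activity was measured radiochemically by extracting the labeled product.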

[8] = molecular target: T3, Phenylethanolamine N-methyltransferase (Bos taurus); experiment: Inhibition of bovine adrenal medulla PNMT at 2 mM by radiochemical technique; outline: as §5
[9] = molecular target: T1, Acetylserotonin O-methyltransferase (Bos taurus); experiment: Inhibition of bovine pineal gland HIOMT at 2 mM by radiochemical technique; outline: as §2
[10] = molecular target: T2, Catechol O-methyltransferase (Rattus norvegicus); experiment: Inhibition of Sprague-Dawley rat liver COMT at 2 mM by radiochemical technique; outline: as §3
[11] = molecular target: T3, Phenylethanolamine N-methyltransferase (Bos taurus); experiment: Inhibition of bovine adrenal medulla PNMT at 1 mM by radiochemical technique
[12] = molecular target: T1, Acetylserotonin O-methyltransferase (Bos taurus); experiment: Inhibition of bovine pineal gland HIOMT at 1 mM by radiochemical technique
[13] = molecular target: Histamine N-methyltransferase (Cavia porcellus) (UniProt Q9EST2); experiment: Inhibition of guinea pig HMT at 0.4 mM by radiochemical technique
[14] = molecular target: Histamine N-methyltransferase (Cavia porcellus) (UniProt Q9EST2); experiment: Inhibition of guinea pig HMT at 1 mM by radiochemical technique
[15] = molecular target: T2, Catechol O-methyltransferase (Rattus norvegicus); experiment: Inhibition of Sprague-Dawley rat liver COMT at 1 mM by radiochemical technique
[16] = molecular target: T2, Catechol O-methyltransferase (Rattus norvegicus); experiment: Inhibition of Sprague-Dawley rat liver COMT at 0.4 mM by radiochemical technique
[17] = molecular target: T3, Phenylethanolamine N-methyltransferase (Bos taurus); experiment: Inhibition of bovine adrenal medulla PNMT at 0.4 mM by radiochemical technique
[18] = molecular target: T1, Acetylserotonin O-methyltransferase (Bos taurus); experiment: Inhibition of bovine pineal gland HIOMT at 0.4 mM by radiochemical technique

| SMILES | Rf [1] | inhibition [2] [%] | inhibition [3] [%] | inhibition [4] [%] | inhibition [5] [%] | Rf [6] | inhibition [7] [%] | inhibition [8] [%] | inhibition [9] [%] | inhibition [10] [%] | inhibition [11] [%] | inhibition [12] [%] | inhibition [13] [%] | inhibition [14] [%] | inhibition [15] [%] | inhibition [16] [%] | inhibition [17] [%] | inhibition [18] [%] |
| --- | --- | --- | --- | --- | --- | --- | --- | --- | --- | --- | --- | --- | --- | --- | --- | --- | --- | --- |
| Nc1ncnc2c1ncn2[C@@H]1O[C@H](CSCC[C@H](N)C(=O)O)[C@@H](O)[C@H]1O [S-ADENOSYLHOMOCYSTEINE] | 0.73 | 71 | 39 | 89 | 40 | 0.73 | 49 | 92 | 94 | 87 | – | – | – | – | – | – | – | – |
| Nc1ncnc2c1ncn2[C@@H]1O[C@H](C[S+]([O-])CC[C@@H](N)C(=O)O)[C@@H](O)[C@H]1O (some centres undefined) | 0.74 | 0 | 14 | 9 | 0 | 0.72 | 10 | 22 | 0 | 42 | – | – | – | – | – | – | – | – |
| Nc1ncnc2c1nnn2[C@@H](CO)O[C@@H](CO)CSCC[C@@H](N)C(=O)O | 0.58 | 12 | 0 | 0 | 0 | 0.69 | 0 | 10 | 31 | 17 | – | – | – | – | – | – | – | – |
| Nc1nnnc2c1ncn2[C@@H]1O[C@H](CSCCC(N)C(=O)O)[C@@H](O)[C@H]1O (single isomer, unassigned) | 0.79 | – | – | – | – | 0.7 | – | – | – | – | 58 | 39 | 0 | 8 | 6 | 3 | 38 | 23 |
| C[S+](CC[C@@H](N)C(=O)O)C[C@H](CO)O[C@H](CO)n1cnc2c(N)ncnc21 (some centres undefined) | 0.11 | 0 | 7 | 0 | 0 | 0.46 | 1 | 21 | 8 | 14 | – | – | – | – | – | – | – | – |
| Nc1ncnc2c1ncn2[C@@H](CO)O[C@@H](CO)CSCC[C@@H](N)C(=O)O | 0.72 | 9 | 0 | 19 | 0 | 0.65 | 8 | 16 | 26 | 26 | – | – | – | – | – | – | – | – |
| Nc1ncnc2c1ncn2[C@@H](CO)O[C@@H](CO)C[S+]([O-])CC[C@@H](N)C(=O)O (some centres undefined) | 0.74 | 7 | 5 | 0 | 0 | 0.6 | 9 | 17 | 16 | 22 | – | – | – | – | – | – | – | – |
| C[S+](CC[C@H](N)C(=O)[O-])C[C@H]1O[C@@H](n2cnc3c(N)ncnc32)[C@H](O)[C@@H]1O (some centres undefined) [ADEMETIONINE] | 0.2 | – | – | – | – | 0.34 | – | – | – | – | – | – | – | – | – | – | – | – |

The next lines start with the values.

| Rf [1] | inhibition [2] [%] | inhibition [3] [%] | inhibition [4] [%] | inhibition [5] [%] | Rf [6] | inhibition [7] [%] | inhibition [8] [%] | inhibition [9] [%] | inhibition [10] [%] | inhibition [11] [%] | inhibition [12] [%] | inhibition [13] [%] | inhibition [14] [%] | inhibition [15] [%] | inhibition [16] [%] | inhibition [17] [%] | inhibition [18] [%] | SMILES |
| --- | --- | --- | --- | --- | --- | --- | --- | --- | --- | --- | --- | --- | --- | --- | --- | --- | --- | --- |
| 0.66 | 18 | 4 | 0 | 0 | 0.69 | 0 | 15 | 25 | 5 | – | – | – | – | – | – | – | – | Nc1nnnc2c1ncn2[C@@H](CO)O[C@@H](CO)CSCC[C@@H](N)C(=O)O |
| 0.75 | 0 | 0 | 3 | 0 | 0.63 | 10 | 15 | 0 | 12 | – | – | – | – | – | – | – | – | Nc1ncnc2c1ncn2[C@@H](CO)O[C@@H](CO)CSC[C@@H](N)C(=O)O |
| 0.79 | 12 | 0 | 43 | 14 | 0.74 | 11 | 27 | 33 | 5 | – | – | – | – | – | – | – | – | Nc1ncnc2c1ncn2[C@@H]1O[C@H](CSCC(N)C(=O)O)[C@@H](O)[C@H]1O (single isomer, unassigned) |
| 0.72 | 49 | – | – | – | 0.71 | – | – | 89 | – | – | – | – | – | – | – | – | – | Nc1ncnc2c1nnn2[C@@H]1O[C@H](CSCCC(N)C(=O)O)[C@@H](O)[C@H]1O (single isomer, unassigned) |
| – | 1 | 5 | 99 | 73 | – | 14 | 32 | 6 | 22 | – | – | – | – | – | – | – | – | Nc1ncnc2c1ncn2[C@@H]1O[C@H](CSCCC(N)C(=O)O)[C@@H](O)[C@H]1O (single isomer, unassigned) |
| 0.72 | 0 | 2 | 0 | 0 | 0.65 | 0 | 0 | 6 | 25 | – | – | – | – | – | – | – | – | Nc1ncnc2c1ncn2[C@@H](CO)O[C@@H](CO)CSCC[C@H](N)C(=O)O |
